ChEMBL document CHEMBL1149120, “Discovery of potent inhibitors of dihydroneopterin aldolase using CrystaLEAD high-throughput X-ray crystallographic screening and structure-directed lead optimization” (J Med Chem, 2004)

test: Inhibition of Staphylococcus aureus 7,8-dihydroneopterin aldolase
Outline: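 DHNA expressed in E. coli BL21(DE3) and purified by DEAE, Q-Sepharose and S300 chromatography; 50 nM enzyme with 4 µM 7,8-dihydroneopterin in 20 mM HEPES pH 7.4, 150 mM NaCl, ambient temperature (~29 °C). IC50 is the concentration halving the initial rate.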

`Nc1nc(O)c2nn(-c3cccc(C(=O)NCCCCO)c3)nc2n1` and `Nc1nc(O)c2nn(-c3cccc(C(=O)NCCCO)c3)nc2n1` are within 1.5-fold of each other in IC50: 2000 nM for the first, 2300 nM for the second.

`CCC(CO)(CO)CNC(=O)c1cccc(-n2nc3nc(N)nc(O)c3n2)c1` and `CC(C)(CO)CNC(=O)c1cccc(-n2nc3nc(N)nc(O)c3n2)c1` are within 1.5-fold of each other in IC50: 950 nM for the first, 730 nM for the second.

`NC1=NC(=O)C2N=C(S)N=C2N1` (configuration not stated) and `Nc1nc(O)c2nn(-c3cccc(C(=O)NCC4(O)CCCCC4)c3)nc2n1` are within 1.5-fold of each other in IC50: 1000 nM for the first, 740 nM for the second.

`Nc1nc(O)c2nn(-c3cccc(C(=O)NC[C@@H]4CCCCC[C@H]4O)c3)nc2n1` and `Nc1nc(O)c2nn(-c3cccc(C(=O)NC[C@H]4CCCC[C@H]4O)c3)nc2n1` are within 1.5-fold of each other in IC50: 350 nM for the first, 410 nM for the second.

Going from `Nc1nc(O)c2nn(-c3cccc(C(=O)NCc4ccc5c(c4)CCO5)c3)nc2n1` to `Nc1nc(O)c2nn(-c3cccc(C(=O)NCc4ccc5c(c4)OCO5)c3)nc2n1`, the IC50 falls from 550 nM to 310 nM (1.8-fold).

First: Nc1nc(O)c2cc(N(C=O)Cc3ccc(Cl)c(Cl)c3)ccc2n1
Second: Cc1nc(N)nc(O)c1N(Cc1ccc(Cl)c(Cl)c1)N=O
The IC50 of the first is 2.2-fold lower: 600 nM for the first, 1300 nM for the second.

`Nc1nc(O)c2nn(-c3cccc(C(=O)NCc4ccc(-c5ccccc5)cc4)c3)nc2n1` and `Nc1nc(O)c2nn(-c3cccc(C(=O)NCc4ccc(Oc5ccccc5)cc4)c3)nc2n1` are within 1.5-fold of each other in IC50: 25000 nM for the first, 22000 nM for the second.

Going from `Nc1nc(O)c2nn(-c3cccc(C(=O)NCc4cc(C(F)(F)F)cc(C(F)(F)F)c4)c3)nc2n1` to `Nc1nc(O)c2nn(-c3cccc(C(=O)NC[C@H]4CCCC[C@@H]4O)c3)nc2n1`, the IC50 falls from 1000 nM to 320 nM (3.1-fold).

With `Cn1c(N)nc(-c2ccccc2)c(Br)c1=O` the IC50 was 38000 nM.
